Measurements from ChEMBL document CHEMBL1165965, “Synthesis and structure-activity relationships of 1,2,3,4-tetrahydropyrido[2,3-b]pyrazines as potent and selective inhibitors of the anaplastic lymphoma kinase” (Bioorg Med Chem, 2010).

How the values were obtained:
[1] = molecular target: T1, Ephrin type-A receptor 3 (Homo sapiens) (UniProt P29320); assay: Inhibition of EPHA3 at 1 uM
T1 sequence (whole entry): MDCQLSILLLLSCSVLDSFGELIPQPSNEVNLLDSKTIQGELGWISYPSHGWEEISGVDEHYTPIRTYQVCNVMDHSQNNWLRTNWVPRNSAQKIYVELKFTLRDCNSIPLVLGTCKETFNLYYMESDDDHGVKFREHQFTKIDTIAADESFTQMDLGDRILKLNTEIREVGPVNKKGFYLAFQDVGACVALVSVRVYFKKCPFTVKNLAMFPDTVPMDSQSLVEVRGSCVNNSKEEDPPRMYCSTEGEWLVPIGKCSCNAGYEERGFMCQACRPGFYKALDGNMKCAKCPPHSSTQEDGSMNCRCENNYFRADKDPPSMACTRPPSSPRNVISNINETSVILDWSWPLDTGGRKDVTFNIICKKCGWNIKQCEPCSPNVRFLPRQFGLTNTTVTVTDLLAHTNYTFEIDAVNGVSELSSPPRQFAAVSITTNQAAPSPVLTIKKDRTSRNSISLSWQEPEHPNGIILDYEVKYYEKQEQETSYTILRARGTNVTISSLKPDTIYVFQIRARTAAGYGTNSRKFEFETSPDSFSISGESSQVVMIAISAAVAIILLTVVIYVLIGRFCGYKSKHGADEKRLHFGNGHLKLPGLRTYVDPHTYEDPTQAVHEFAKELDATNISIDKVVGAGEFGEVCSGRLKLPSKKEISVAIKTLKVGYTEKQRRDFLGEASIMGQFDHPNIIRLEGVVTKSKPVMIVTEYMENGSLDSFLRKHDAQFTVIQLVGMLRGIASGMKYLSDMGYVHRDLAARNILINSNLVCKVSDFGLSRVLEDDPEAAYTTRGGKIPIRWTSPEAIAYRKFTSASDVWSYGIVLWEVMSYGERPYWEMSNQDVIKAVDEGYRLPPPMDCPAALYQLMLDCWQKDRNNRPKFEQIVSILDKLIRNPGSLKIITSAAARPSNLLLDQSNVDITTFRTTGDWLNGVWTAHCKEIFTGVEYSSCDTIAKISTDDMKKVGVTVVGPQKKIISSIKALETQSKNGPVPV
Outline: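 Single-concentration screen using Ambit Bioscience KINOMEscan technology across a panel of 250–400 kinases. Per-kinase inhibition from this screen was summarized as S(90), the fraction of kinases inhibited by more than 90%.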

[2] = molecular target: T2, Serine/threonine-protein kinase 3 (Homo sapiens) (UniProt Q13188); assay: Inhibition of MST2 at 1 uM
T2 sequence (whole entry): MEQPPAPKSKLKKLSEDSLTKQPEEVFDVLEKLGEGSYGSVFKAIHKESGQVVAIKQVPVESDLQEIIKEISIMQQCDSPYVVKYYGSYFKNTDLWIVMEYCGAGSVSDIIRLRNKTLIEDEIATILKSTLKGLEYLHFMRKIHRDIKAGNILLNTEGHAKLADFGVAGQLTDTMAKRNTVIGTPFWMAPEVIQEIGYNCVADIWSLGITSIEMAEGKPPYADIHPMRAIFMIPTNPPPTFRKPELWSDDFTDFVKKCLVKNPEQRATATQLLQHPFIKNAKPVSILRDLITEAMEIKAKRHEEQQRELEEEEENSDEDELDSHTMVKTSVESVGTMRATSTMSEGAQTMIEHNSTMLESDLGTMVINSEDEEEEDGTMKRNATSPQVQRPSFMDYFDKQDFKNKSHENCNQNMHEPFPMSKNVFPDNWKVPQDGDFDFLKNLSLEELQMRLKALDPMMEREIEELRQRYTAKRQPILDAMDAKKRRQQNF

[3] = molecular target: T3, Serine/threonine-protein kinase Nek5 (Homo sapiens) (UniProt Q6P3R8); assay: Inhibition of NEK5 at 1 uM
T3 sequence (whole entry): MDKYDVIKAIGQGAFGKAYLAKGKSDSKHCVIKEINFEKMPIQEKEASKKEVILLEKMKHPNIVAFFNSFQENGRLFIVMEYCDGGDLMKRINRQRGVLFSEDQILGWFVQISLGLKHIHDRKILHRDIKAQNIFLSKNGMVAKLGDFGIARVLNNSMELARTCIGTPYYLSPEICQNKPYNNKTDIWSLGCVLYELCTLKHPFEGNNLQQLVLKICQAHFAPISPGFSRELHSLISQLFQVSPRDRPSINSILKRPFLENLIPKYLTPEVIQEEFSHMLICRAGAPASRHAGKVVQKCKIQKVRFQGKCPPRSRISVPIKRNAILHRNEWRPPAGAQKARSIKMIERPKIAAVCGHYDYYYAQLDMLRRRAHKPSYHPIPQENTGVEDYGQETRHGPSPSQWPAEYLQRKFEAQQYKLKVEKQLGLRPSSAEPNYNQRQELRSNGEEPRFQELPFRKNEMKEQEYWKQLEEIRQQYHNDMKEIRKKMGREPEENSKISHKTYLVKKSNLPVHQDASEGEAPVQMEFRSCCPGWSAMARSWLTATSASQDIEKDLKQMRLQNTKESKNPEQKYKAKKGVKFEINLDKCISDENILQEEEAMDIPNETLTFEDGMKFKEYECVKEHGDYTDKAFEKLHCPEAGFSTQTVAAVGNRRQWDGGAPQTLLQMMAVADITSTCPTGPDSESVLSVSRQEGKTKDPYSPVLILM

[4] = molecular target: T4, Serine/threonine-protein kinase Chk1 (Homo sapiens) (UniProt O14757); assay: Inhibition of CHEK1 at 1 uM
T4 sequence (whole entry): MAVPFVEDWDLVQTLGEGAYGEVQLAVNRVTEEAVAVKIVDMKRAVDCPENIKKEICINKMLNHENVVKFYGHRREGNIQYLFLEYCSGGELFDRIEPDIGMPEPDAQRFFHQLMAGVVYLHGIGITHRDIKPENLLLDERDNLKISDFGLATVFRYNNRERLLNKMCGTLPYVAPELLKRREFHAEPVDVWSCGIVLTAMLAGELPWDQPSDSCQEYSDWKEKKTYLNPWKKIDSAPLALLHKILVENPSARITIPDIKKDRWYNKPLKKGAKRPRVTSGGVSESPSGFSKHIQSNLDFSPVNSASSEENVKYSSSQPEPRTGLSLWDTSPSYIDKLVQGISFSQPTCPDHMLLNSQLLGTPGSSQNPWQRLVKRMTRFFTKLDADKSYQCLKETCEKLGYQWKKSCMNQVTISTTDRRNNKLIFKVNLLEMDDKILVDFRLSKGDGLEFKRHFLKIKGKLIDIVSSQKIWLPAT

Row | inhibition [1] [%] | inhibition [2] [%] | inhibition [3] [%] | inhibition [4] [%] | Structure (SMILES)
1 | < 50 | 88 | < 50 | < 50 | CC(=O)N1CCN(c2cc(-c3cnc4c(c3)N(Cc3cc(Cl)ccc3C(F)(F)F)CCN4)ccn2)CC1
2 | < 50 |  |  |  | O=C(O)c1ccc(-c2cnc3c(c2)N(Cc2cc(Cl)ccc2C(F)(F)F)CCN3)cc1
3 | < 50 |  |  |  | O=C(c1ccc(-c2cnc3c(c2)N(Cc2cc(Cl)ccc2C(F)(F)F)CCN3)cc1)N1CCCCC1
4 | < 50 | < 50 | < 50 | < 50 | CN1CCN(c2ccc(-c3cnc4c(c3)N(Cc3cc(Cl)ccc3C(F)(F)F)CCN4)cn2)CC1
5 | < 50 | < 50 | < 50 | < 50 | CN1CCN(c2ccc(-c3cnc4c(c3)N(Cc3cc(F)ccc3F)CCN4)cn2)CC1
6 | < 50 | < 50 | < 50 | < 50 | CN1CCN(c2ccc(-c3cnc4c(c3)N(Cc3cc(Cl)ccc3Cl)CCN4)cn2)CC1
7 | < 50 |  |  |  | COC1CCN(C(=O)c2ccc(-c3cnc4c(c3)N(Cc3cc(Cl)ccc3C(F)(F)F)CCN4)cc2)CC1
8 | < 50 | < 50 | < 50 | < 50 | CN1CCN(c2ccc(-c3cnc4c(c3)N(Cc3c(F)ccc(F)c3Cl)CCN4)cn2)CC1
9 | < 50 | 97 | < 50 | < 50 | FC(F)(F)c1ccc(Cl)cc1CN1CCNc2ncc(-c3ccnc(N4CCNCC4)c3)cc21
10 | < 50 |  |  |  | O=C(c1ccc(-c2cnc3c(c2)N(Cc2cc(Cl)ccc2C(F)(F)F)CCN3)cc1)N1CCC(N2CCCC2)CC1
